# Source: PubChem BioAssay
# TCR CD3 inh = blocks the human TCR-CD3 interaction; inhibition, % at 9.4 µM; TAMRA-labeled TCR probe fluorescence, biochemical; 360,000 tested, 0.37% active; in the data active = inhibition above about 19%;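 also: recombinant mutant TCR 2C K166C tagged with TAMRA read by polarization; 0% = receptor in buffer alone and 100% = receptor with positive control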
# pPAFAH inh = pPAFAH (human) enzyme inhibition | Q13093 | recombinant pPAFAH, FP-rhodamine probe fluorescence polarization | inhibition, % at 3.39 µM | 330,000 tested, 1.5% active | AID 463082;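 active = inhibition above the mean inhibition across the screen plus 3 SD, cut at about 25% in these data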;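 also: inhibitors block binding of the rhodamine activity-based probe so polarization drops; 0% = enzyme with DMSO and 100% = wells lacking pPAFAH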
# HTRA1 inh = HTRA1 (human) protease inhibition; Q92743; inhibition, % at 5.96 µM; 340,000 tested, 0.5% active; recombinant HTRA1, FP-rhodamine activity-based probe, fluorescence polarization; in the data active = inhibition above about 36%;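 also: 0% = enzyme with DMSO and 100% = wells lacking enzyme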
# Target sequence (Q92743 whole entry, looked up): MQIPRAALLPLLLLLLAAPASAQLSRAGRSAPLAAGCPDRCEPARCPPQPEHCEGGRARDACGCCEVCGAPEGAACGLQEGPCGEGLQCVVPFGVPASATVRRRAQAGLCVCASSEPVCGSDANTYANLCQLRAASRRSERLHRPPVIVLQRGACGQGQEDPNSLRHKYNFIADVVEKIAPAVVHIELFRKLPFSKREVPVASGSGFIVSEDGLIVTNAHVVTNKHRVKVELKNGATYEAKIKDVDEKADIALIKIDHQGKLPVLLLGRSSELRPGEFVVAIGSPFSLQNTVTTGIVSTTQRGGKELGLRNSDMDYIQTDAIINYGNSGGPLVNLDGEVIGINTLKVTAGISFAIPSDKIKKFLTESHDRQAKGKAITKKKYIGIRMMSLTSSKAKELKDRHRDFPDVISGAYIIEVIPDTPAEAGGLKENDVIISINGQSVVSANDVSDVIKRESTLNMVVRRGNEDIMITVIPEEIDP
# mABHD4 FP = inhibits mouse alpha/beta hydrolase domain 4. Q8VD66. purified mABHD4, FP-Rh probe fluorescence polarization. inhibition, % at 8.92 µM. 370,000 tested, 0.54% active. AID 720543;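 active = inhibition exceeding the mean over every tested compound plus 3 SD, cut at about 30% in these data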;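 also: 0% = plate median of compound wells and 100% = S159A mutant with DMSO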
#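 Doses – 8.92 µM, single dose · Material – wild-type mouse ABHD4 protein · Replication – single well per compound (singlicate) · Measure – percent inhibition of probe binding, normalized to plate controls · Schedule – 45 min compound pre-incubation plus 60 min probe step, 25 °C · Detection – fluorescence polarization with parallel and perpendicular emission, 525/598 nm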
# SIAE primary = inhibitors of human sialic acid acetylesterase SIAE; Q9HAT2; SIAE FP-Rh probe binding, fluorescence polarization; inhibition, % at 9.66 µM; 370,000 tested, 0.69% active;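 active = inhibition above a cutoff: mean of compounds within the control limits plus 3 SD of those, cut at about 17% in these data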;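 also: 0% = plate median of compound wells and 100% = probe without SIAE protein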
# SIAE confirm = human SIAE inhibition, confirmation | shares compounds with SIAE primary | SIAE FP-Rh activity-based probe, fluorescence polarization | inhibition, % at 9.66 µM | 2,300 tested, 13% active;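 active = mean inhibition of the replicates above the hit cutoff set in the primary screen, cut at about 17% in these data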;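 also: 0% = SIAE with DMSO and probe and 100% = probe without SIAE; inhibitors lower polarization as more probe stays unbound to SIAE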
# * hit, by the source's call; . = no result given. In the library only some 2.3% were active in any assay of this set; here they are far more common.
SMILES,TCR CD3 inh,pPAFAH inh,HTRA1 inh,mABHD4 FP,SIAE primary,SIAE confirm
COc1cccc(NC(=O)C2CCCN2C(=O)NCc2ccccc2OC)c1 (stereo not drawn),.,.,.,5,1,.
Oc1ccc(C(=S)N2CCCCCC2)cc1,7,-2,2,-4,23*,0
O=C(O)CCc1nn2c3ccccc3n(CC(=O)O)c2nc1=O,2,-5,1,-2,30*,-2
O=C(CSc1nc2ccccc2s1)N1CCCCC1,4,4,9,6,4,.
COc1ccc(C(C)=O)cc1CN1C(=O)C(C)ON=C1c1cccc(C(F)(F)F)c1 (stereo not drawn),-5,.,.,0,-3,.
CC(=O)Nc1cc(NC(C)=O)cc(C(=O)NCC2(N3CCOCC3)CCCCC2)c1,3,.,1,3,21*,-3
Cc1nnc(NC(=O)C2CC(=O)N(c3ccc4c(c3)OCCO4)C2)s1 (stereo not drawn),0,5,3,1,-4,.
CC(=O)N1CCN(S(=O)(=O)c2cccc(C(=O)N3CCN(S(=O)(=O)c4c(C)c(C)cc(C)c4C)CC3)c2)CC1,-8,.,0,3,5,.
COC(=O)C1=C(NC(=O)COc2ccc(Cl)cc2Cl)CCS1,1,0,-1,-5,20*,-2
O=C(NCC1CCCO1)c1ccccc1 (stereo not drawn),3,4,-11,-6,17*,4
CCC[C@H]1[C@@H](N)CC[C@@]23CCCN2C(=O)CCC[C@@H]13,.,.,.,4,-3,.
CCN(CC(=O)NCc1ccc(Cl)cc1)C(=O)CCC(=O)c1ccc(F)cc1,1,4,-4,2,20*,-2
Cc1ccc(-c2nnc(Nc3ccc(C(=O)N(C)C)cc3)c3ccccc23)cc1S(=O)(=O)NCC1CCCO1 (stereo not drawn),0,-4,-10,-6,21*,-5
COC(=O)[C@]12C[C@H](CC(=O)NCCCCc3ccccc3)C(=O)N(Cc3ccc(Cl)cc3Cl)C1=C[C@H](C1CCCC1)O[C@@H]2C,.,.,.,-2,5,.
CCNC(=O)C1(C)CCN(Cc2ccc(C#N)cc2)C1 (stereo not drawn),-10,.,.,-11,3,.
COC(=O)c1sc(-c2ccc(Cl)cc2)cc1NC(=O)CSCC(=O)O,1,11,-17,-6,-3,.
CCN(CC)c1ccc2nc3c4ccccc4c(=O)cc-3oc2c1,-27,.,.,-136,-131,.
O=C1CC(c2ccccc2)Oc2cc(O)cc(O)c21 (stereo not drawn),-7,9,-3,-2,1,.
CCOc1cc(/C=N/Nc2nc3ccccc3[nH]2)cc(Br)c1OCC(=O)N(C)C,-3,11,6,28,24*,21*
O=C(COc1ccc(Cl)cc1Cl)N1CCCCCC1,5,0,-9,-6,18*,-3
N#Cc1c(-c2ccccc2)cc(-c2ccccc2)[nH]c1=O,1,3,3,-1,1,.
CCCc1cc(=O)[nH]c(SCC(=O)Nc2sccc2C#N)n1,-7,.,-3,13,17*,3
CC[C@@H](OP(=O)(O)[C@@H](C)N)C(=O)O,.,.,.,5,-3,.
C(=C\c1ccccc1)/CSc1nnc(-c2cccnc2)o1,-2,4,0,-18,21*,1
c1ccc2sc(-n3cc(C4CCCCC4)nn3)nc2c1,10,.,.,3,-2,.
SMILES,TCR CD3 inh,pPAFAH inh,HTRA1 inh,mABHD4 FP,SIAE primary,SIAE confirm
CCOC(=O)c1c(C)[nH]c(C(=O)NCCc2ccc(OC)c(OC)c2)c1C,3,-3,-4,1,22*,-2
Cc1nc2c3ccccc3nc(NNC(=O)CCC(=O)N3CCC(C)CC3)n2n1,-4,4,-17,1,23*,3
CCN(c1nc(C)cc(OC)n1)S(=O)(=O)c1ccccc1,7,-2,1,-3,18*,4
CSc1nc2ccc(NS(=O)(=O)c3ccc([N+](=O)[O-])cc3)cc2s1,4,8,.,0,-2,.
CCCC[C@H](C(=O)N(C)c1ccccc1)[C@@H](O)c1ccc2ccccc2c1,.,.,.,-7,1,.
CCc1cccc(CC)c1NC(=O)Cn1c(-c2ccccc2Cl)nc2ccccc21,5,7,3,5,3,.
CN(CCc1ccccc1)C(=O)c1cc2ccccn2n1,.,.,.,-9,1,.
CCOc1ccc(S(=O)(=O)n2cnc(C)c2)cc1,-1,-3,10,6,17*,5
O=C(COC(=O)C1COc2ccccc2O1)NC(=O)NC1CCCCC1 (stereo not drawn),-6,5,-7,0,47*,-3
CCN1CCCC1CNC(=O)C(=O)NC(C)c1ccccc1 (stereo not drawn),5,1,8,6,19*,-2
COc1ccc(-n2c(Cc3cccn3C)nnc2SCC(=O)N2CCCC2)cc1,-12,10,-10,0,18*,1
COC(=O)Nc1ncc(CN2CCc3ccccc3C2)s1,-5,-5,-3,3,78*,-7
COc1cc(OC)c(OC)cc1/C=C1\Oc2cc(OS(C)(=O)=O)ccc2C1=O,-1,7,1,1,-2,.
CC(C)C[C@@H]1COc2cccc(N3CCSCC3)c2S(=O)(=O)N1C,.,.,.,0,0,.
O=C(N/N=C/c1ccccc1O)c1ccncc1,-1,5,7,2,-4,.
Nc1ccc2nc(CCc3ccccc3)[nH]c2c1,0,7,14,12,2,.
CCOc1cc(N(CC)CC)ccc1/C=C(/C#N)c1nc2ccccc2[nH]1,-7,27*,10,15,27*,6
COC(=O)[C@]12C[C@H](CC(=O)NCCC(C)C)C(=O)N(CCc3ccc(OC)c(OC)c3)C1=C[C@H](C1CCCC1)O[C@@H]2C,.,.,.,0,2,.
